Bioassay records deposited in PubChem BioAssay by several laboratories.
Shown are actives, neighbours in structure and some others; about 2.6% of the full set was active somewhere.
SENP8 block-1 – SENP8 protease inhibition | AID 2540 | inhibition, % at 10 µM | 330,000 tested, 1.2% active | Q96LD8 | purified SENP8, Z-RLRGG-aminoluciferin cleavage, luminescence; in the data active means inhibition above about 50%
Target sequence (Q96LD8 whole entry, looked up): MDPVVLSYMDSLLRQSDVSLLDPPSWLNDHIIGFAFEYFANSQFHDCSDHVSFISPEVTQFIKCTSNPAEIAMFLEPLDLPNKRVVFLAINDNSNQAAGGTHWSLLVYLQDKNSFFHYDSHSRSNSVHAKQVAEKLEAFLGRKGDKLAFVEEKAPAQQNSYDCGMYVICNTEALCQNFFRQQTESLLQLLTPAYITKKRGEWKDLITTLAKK
SENP1 inh – blocks the human SENP1 SUMO protease catalytic domain; Q9P0U3; recombinant SENP1 catalytic domain, CyPet-SUMO1-YPet FRET cleavage; inhibition, % at 10 µM; 360,000 tested, 0.21% active; AID 624204;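 active means inhibition at least 30% at 10 µM, raw YFP signal under a set limit, fluorescence ratio 0.5 to 1.5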;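 further: 0% = enzyme with DMSO and 100% = no enzyme wells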
Target sequence (Q9P0U3 419-644 limits assumed): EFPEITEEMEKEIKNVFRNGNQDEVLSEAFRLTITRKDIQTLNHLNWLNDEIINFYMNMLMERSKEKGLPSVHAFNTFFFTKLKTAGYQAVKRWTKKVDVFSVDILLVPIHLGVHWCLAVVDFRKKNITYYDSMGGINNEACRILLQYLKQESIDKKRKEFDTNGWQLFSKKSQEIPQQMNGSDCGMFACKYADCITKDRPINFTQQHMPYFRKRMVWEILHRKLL
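Compound: 10 µM single point, 0.5% DMSO; Test system: hSENP1 catalytic domain, recombinant; Timing: 50 min reaction at room temperature; Technique: FRET, CFP and YFP emission; Control set: no-enzyme wells low, DMSO-plus-enzyme wells high control.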
SENP7 inh – blocks the human protease SENP7. Q9BQF6. recombinant SENP7, Z-RLRGG-aminoluciferin luminescence, 40 min. inhibition, % at 5 µM. 330,000 tested, 1.5% active. AID 434973;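 active means inhibition above about 50% at the single test dose, limit read from the data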;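 further: plate controls were DMSO with enzyme for no effect and no enzyme buffer wells for full effect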
SENP6 block – SENP6 protease inhibition | Q9GZR1 | Recombinant SENP6 catalytic domain, aminoluciferin luminescence | inhibition, % at 10 µM | 330,000 tested, 1.8% active;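 active means inhibition above about 50% at the single tested dose, limit read from the data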;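 further: plate controls were DMSO wells with enzyme for no effect and DMSO wells lacking enzyme for full effect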
Platelet DG rel – platelet dense granule release activity | inhibition, %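 (compounds screened at 7.5 µM in platelet-rich plasma)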 | 300,000 tested, 0.22% active | human platelet-rich plasma, SFLLRN dense granule ATP release, luminescence;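 active means mean replicate score, as percent of positive control, at or above 50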
SENP8 block-2 – inhibitors of human SENP8 protease; 360,000 tested, 0.64% active; recombinant SENP8, Nedd8 substrate fluorescence; Q96LD8; inhibition, % at 20 µM; in the data active means inhibition mostly above about 40%, no sharp cut-off; inactive means mostly below about 27%
Numbers without * were called inactive; . = no result shown.

SMILES | SENP8 block-1 | SENP1 inh | SENP7 inh | SENP6 block | Platelet DG rel | SENP8 block-2
O=C1/C(=C\c2ccc(Br)o2)Cc2ccccc21 | 43.2 | -47.7 | 21.9 | 72.8* | -7.6 | -43.1
CCN1C(=O)/C(=C\N2CCCCCC2)SC1=S | -6.5 | -0.7 | 2.6 | 7.2 | -13.9 | 46.3*
N#C/C=C1/NC(=O)c2ccccc2S1 | -4.3 | 28.8 | 7.0 | -0.7 | -5.6 | 44.3*
Cc1ccc2nc(N3C(=O)C(O)=C(C(=O)c4cc5ccccc5o4)C3c3cccs3)sc2c1 (centres undefined) | 68.1* | -39.4 | 77.5* | 87.6* | 0.8 | -84.7
Cc1ccc2nc(N3C(=O)C(O)=C(C(=O)c4ccc(C)o4)C3c3ccco3)sc2c1 (centres undefined) | 64.3* | -82.8 | 76.2* | 78.2* | . | -131.7
CCc1nnc(NC(=O)CSc2nnc(Cc3cccn3C)n2CCOC)s1 | -2.8 | -2.2 | 4.2 | -0.3 | 52.4* | 3.9
Cc1nn(C)c(C(=O)NC(=S)Nc2ccc([N+](=O)[O-])cc2)c1Cl | 4.6 | -2.0 | -4.0 | 21.7 | 2.6 | 8.9
N#CC1=C2SCN(Cc3ccco3)CN2C(=O)CC1c1c(F)cccc1Cl (centres undefined) | 11.5 | -9.2 | 6.4 | -0.3 | -2.4 | 36.0*
COc1cccc(NC(=O)CN(C)S(=O)(=O)c2ccc3c(c2)NC(=O)CS3)c1 | -6.8 | 0.7 | -15.3 | -1.5 | 9.0 | 7.6
CCOC(=O)C(OC(=O)c1sc(=S)n(C)c1C)C(C)=O (centres undefined) | 7.0 | 1.8 | -4.2 | -12.2 | 50.1* | 18.4
N#C/C(=N/Nc1ccc(OC(F)(F)F)cc1)C(N)=S | 49.1 | -0.8 | -54.6 | 79.2* | -1.3 | 46.1*
O=C(CSc1ncc(C(F)(F)F)cc1Cl)NCC1CCCO1 (centres undefined) | -0.7 | 1.9 | -5.5 | -26.1 | 2.8 | 16.4
COc1ccc2nc(Nc3nc4cc5c(cc4s3)OCO5)sc2c1 | -11.3 | -26.0 | -0.3 | 1.6 | 2.0 | -306.6
CCS(=O)(=O)C1=NN2C(=N)/C(=C\c3ccc(OC(=O)c4ccco4)c(OC)c3)C(=O)N=C2S1 | 53.2* | -59.6 | -0.8 | 3.6 | -2.1 | -29.7
CC(=O)Nc1ccc(OCC(O)Cn2cccn2)cc1 (centres undefined) | 6.1 | 1.8 | 2.5 | -7.1 | 10.0 | 17.6
CCOC(=O)c1ccc(NC2=CC(=O)C(=O)c3ccccc32)cc1 | 8.5 | 11.5 | 9.4 | 32.0 | 9.4 | 82.2*
O=C1/C(=C/c2ccc(O)c([N+](=O)[O-])c2)SC(=S)N1Cc1ccccc1 | 92.4* | 37.5* | 30.0 | 94.8* | 4.6 | 40.9*
C(=N\Nc1nncc2ccccc12)/c1ccccn1 | 23.4 | 3.3 | 20.4 | 43.7 | 35.0 | 28.7
COc1cccc2c1C(=N)c1c(O)c3c(c(O)c1C2=O)CC(O)(C(C)=O)CC3OC1CC(N)C(O)C(C)O1 (centres undefined) | . | 11.7 | . | . | . | 37.6
CCOc1ccccc1NC1=C(Cl)C(=O)N(c2ccc(OC)cc2)C1=O | 2.7 | 2.7 | -1.7 | -11.3 | -1.3 | 33.1
O=C(CN1C2=NCCCN2c2ccccc21)c1ccc(Br)s1 | -11.5 | 0.9 | -0.5 | -5.9 | -2.9 | 40.6*
COCCCNC(=O)CN(c1cccc(Cl)c1C)S(C)(=O)=O | -5.1 | -0.6 | -2.4 | -3.7 | 4.1 | 10.0
Nc1cccc(C(=O)OCC(=O)c2ccccc2)c1 | 54.6* | 3.1 | 70.2* | 67.6* | 9.7 | 9.9
NC(=S)n1[nH]c(-c2ccc([N+](=O)[O-])cc2)c(N=Nc2ccc(O)cc2)c1=O | 18.8 | 11.7 | 6.8 | -7.0 | -2.8 | 33.9
C[C@H](CO)N1C[C@H](C)[C@H](CN(C)Cc2ccncc2)Oc2ncc(Br)cc2C1=O | . | 1.0 | . | . | . | 3.5
SMILES | SENP8 block-1 | SENP1 inh | SENP7 inh | SENP6 block | Platelet DG rel | SENP8 block-2
NC(=O)c1ccccc1NC(=O)/C=C/c1ccccc1 | 21.9 | 3.2 | 40.1 | 65.6* | -1.8 | -86.0
Cc1nc2nc(-c3ccc(Cl)cc3)cn2nc1C | 62.4* | -14.1 | -6.3 | 69.2* | 7.9 | -499.7
CNC(=O)c1c(NC(=O)CCS(=O)(=O)c2ccc(C)cc2)sc(C)c1C | 0.0 | 0.7 | -10.3 | -20.0 | -10.2 | 4.0
O=C(CCN1C(=O)/C(=C\C=C\c2ccccc2)SC1=S)Nc1ccc(C(=O)O)cc1 | 59.9* | -11.3 | 17.6 | 59.4* | -4.4 | 16.1
Nc1cccc(C(=O)OCC(=O)Nc2cccc3c2C(=O)c2ccccc2C3=O)c1 | -7.6 | 32.6* | 3.4 | -13.4 | -1.4 | 29.5
CCOC(=O)c1c(C)[nH]c(C(=O)OCC(=O)NCc2ccccc2)c1C | 2.6 | -5.1 | 4.9 | -8.8 | . | -17.1
CCCCCCCCC[n+]1cccc2c3ccccc3ccc21 | -12.1 | -1.0 | 10.2 | -15.7 | 87.4* | -476.9
CN(C)c1ccc(NC(=O)CSc2nnc(-c3ccco3)c(-c3ccco3)n2)cc1 | 7.8 | 20.9 | 4.2 | 30.5 | -18.2 | 46.3*
CCN(CC)CCNC(=O)c1ccc2c(c1NCCO)C(=O)c1ccccc1C2=O | 23.7 | 4.5 | 37.1 | 36.9 | 3.9 | 88.2*
CS(=O)(=O)N1N=C(c2ccc(Cl)cc2)CC1c1cccs1 (centres undefined) | 20.7 | 1.1 | 40.1 | 51.1* | 3.8 | 8.1
Cn1c(CCNC(=O)c2ccc(Cl)cc2)n[nH]c1=S | -1.4 | 2.1 | 10.6 | -0.2 | 5.2 | 31.5
CCOc1cccc(-c2c(C(=O)N/N=C/c3ccc(C)s3)nnn2-c2nonc2N)c1 | -8.9 | -2.1 | 3.3 | -8.1 | 64.6* | -48.6
O=C(O)CSc1nc2ccccc2o1 | -3.5 | 2.2 | 1.5 | -10.2 | 7.1 | -1.0
CCCc1cc(C(=O)Nc2cccnc2)no1 | 23.6 | -0.6 | 36.6 | -10.0 | 8.9 | 1.0
Cc1cc(C)cc(COc2ccc3c(C)c(CC(=O)O)c(=O)oc3c2C)c1 | -3.1 | -4.8 | -4.1 | -8.6 | -2.8 | -298.8
O=[N+]([O-])c1ccccc1-c1cc(-c2ccccc2O)n[nH]1 | 36.0 | 0.4 | 13.6 | 60.6* | -6.0 | 10.3
Nc1nc(-c2ccccc2)c(N=Nc2ccc(Cl)cc2)s1 | -6.2 | 6.7 | -1.7 | -11.8 | 3.0 | 46.0*
CCCCCCCCCCCCCCCC[n+]1cccc2ccccc21 | 3.2 | 2.1 | 7.0 | -17.2 | . | -41.0
O=C(CNc1ccc(F)cc1)c1ccccc1 | 32.3 | 1.2 | 18.9 | 65.4* | 32.8 | 20.8
CC(C)=CCN1CCN(Cc2cccn2-c2nccs2)CC1CCO (centres undefined) | 2.4 | 4.2 | 6.3 | -1.7 | -1.6 | 21.0
CCOC(=O)c1[nH]cnc1N=Nc1c(O)ccc2ccccc12 | . | 61.8* | . | . | 6.1 | 9.7
Cc1ccccc1Cn1nc(C)c(NC(=O)/C=C/c2cnn(C)c2)c1C | -8.0 | 0.7 | -14.6 | -32.4 | 1.8 | 14.0
CCOC(=O)c1c(C)[nH]c(N=Nc2ccccc2)c1C | 11.3 | 1.5 | 9.1 | 14.5 | -2.3 | 44.2*
Cc1cc(C)nc(N/N=C/c2sccc2C)n1 | 4.6 | 0.0 | 4.6 | -14.5 | 8.6 | 2.0
